# Results from different studies.
# Lines come from different studies, so protocols differ.
# ABL1 E255K phosphorylated: Tyrosine-protein kinase ABL1, phosphorylated (ABL1, Homo sapiens, UniProt P00519, E255K)
# ABL1 H396P non-phosphorylated: Tyrosine-protein kinase ABL1, non-phosphorylated (ABL1, Homo sapiens, UniProt P00519, H396P)
# ABL1 H396P phosphorylated: Tyrosine-protein kinase ABL1, phosphorylated (ABL1, Homo sapiens, UniProt P00519, H396P)
# ABL1 Q252H phosphorylated: Tyrosine-protein kinase ABL1, phosphorylated (ABL1, Homo sapiens, UniProt P00519, Q252H)
SMILES,target,assay,setting,remaining binding [%]
CN1CCN(c2cnc3c(C4CCN(C(=O)c5ccc(OC(F)(F)F)cc5N)CC4)ncnc3c2)CC1,ABL1 E255K phosphorylated,"binding, competition with immobilised ligand",1 µM,98
N[C@@H]1CCN(c2nccc(-c3cnn4ncccc34)n2)C1,"Tyrosine-protein kinase ABL1 (ABL1, Homo sapiens, UniProt P00519, F317L)",binding,1 µM,100
c1cncc(-c2cccc(Nc3nccc(NC4CCCCC4)n3)c2)c1,ABL1 H396P non-phosphorylated,"binding, competition with immobilised ligand",10 µM,9
O=C1NC(c2ccccn2)Sc2ccccc21 (stereo not drawn),ABL1 E255K phosphorylated,"binding, competition with immobilised ligand",1 µM,77
O=C(c1ccc(Nc2nccc(-c3cc4ccccc4s3)n2)cc1)N1CCC(N2CCCC2)CC1,ABL1 E255K phosphorylated,"binding, competition with immobilised ligand",1 µM,9.9
COc1cnc(Nc2cccc(S(N)(=O)=O)c2)nc1N1CCN(c2ccccc2)CC1,"Tyrosine-protein kinase ABL1, non-phosphorylated (ABL1, Homo sapiens, UniProt P00519, F317I)","binding, competition with immobilised ligand",1 µM,94
CN(CCCC(F)(F)F)c1nccc(-c2cnn3ncccc23)n1,"Tyrosine-protein kinase ABL1, non-phosphorylated (ABL1, Homo sapiens, UniProt P00519)","binding, competition with immobilised ligand",1 µM,76
CNC(=O)[C@@H]1CC[C@@H](n2c(-c3ccc4cnccc4c3)nc3ccc(C(=O)NCc4cccc(C(N)=O)c4)cc32)C1,"Tyrosine-protein kinase ABL1, phosphorylated (ABL1, Homo sapiens, UniProt P00519, F317I)","binding, competition with immobilised ligand",1 µM,100
CN(C)C(=O)Cn1cc(-c2nc(C3(c4ccc(-c5cnc(N)nc5)cc4)CC3)no2)cn1,ABL1 E255K phosphorylated,"binding, competition with immobilised ligand",1 µM,100
COc1ncc2cc3ccccc3nc2c1C#N,ABL1 H396P phosphorylated,"cell-free assay, competition with immobilised ligand",5 µM,97
Cc1cnc(Nc2ccc(C(=O)N3CCC(N4CCCC4)CC3)cc2)nc1-c1cc2ccccc2s1,ABL1 Q252H phosphorylated,"binding, competition with immobilised ligand",1 µM,1.4
O=C(Nc1c[nH]nc1C(=O)NC1CCNCC1)c1cc(F)cc(F)c1,ABL1 H396P phosphorylated,"binding, competition with immobilised ligand",1 µM,100
O=C(O)[C@@H]1[C@@H](Cn2nnc3ccccc3c2=O)CC[C@H]1C(=O)c1ccc(OCCC2CCOCC2)cc1,ABL1 H396P non-phosphorylated,"cell-free assay, competition with immobilised ligand",1 µM,97
C=CC(=O)N1CCC(C(=O)NCC(=O)N2CCN(c3nc(-c4cnc(N)nc4C(F)F)nc(N4CCOCC4)n3)CC2)CC1,"Tyrosine-protein kinase ABL1, non-phosphorylated (ABL1, Homo sapiens, UniProt P00519, T315I)","binding, competition with immobilised ligand",1 µM,71
Cc1nccc(COC(=O)N2C[C@@H]3[C@@H](CNC(=O)c4ccc5[nH]nnc5c4)[C@@H]3C2)n1,ABL1 Q252H phosphorylated,"cell-free assay, competition with immobilised ligand",1 µM,93
CN(C)c1nccc(-c2cnc3ncccn23)n1,"Tyrosine-protein kinase ABL1, phosphorylated (ABL1, Homo sapiens, UniProt P00519)",binding,1 µM,57
O=C(c1ccc(Nc2ncc(Cl)c(-c3cc4ccccc4s3)n2)cc1)N1CCC(N2CCCC2)CC1,"Tyrosine-protein kinase ABL1, non-phosphorylated (ABL1, Homo sapiens, UniProt P00519, Q252H)","binding, competition with immobilised ligand",1 µM,7.5
N#CC1(c2ccccn2)CCN(Cc2cc(C(=O)N3CCCC3)c(=O)n3ccccc23)CC1,ABL1 Q252H phosphorylated,"cell-free assay, competition with immobilised ligand",1 µM,90
Nc1ncc2c(n1)-c1c([nH]c3ccc(C#CC4CC4)cc13)CCCC2,"Tyrosine-protein kinase ABL1, phosphorylated (ABL1, Homo sapiens, UniProt P00519, M351T)","binding, competition with immobilised ligand",1 µM,95
O=C(NCCCN1CCOCC1)c1ccc(Nc2nccc(-c3cc4ccccc4s3)n2)cc1,"Tyrosine-protein kinase ABL1, phosphorylated (ABL1, Homo sapiens, UniProt P00519, F317L)","binding, competition with immobilised ligand",1 µM,75
CC1=C(C#N)[C@@H](c2ccc3[nH]nc(C)c3c2)C(C#N)=C(c2ccc(Cl)cc2)N1,ABL1 Q252H phosphorylated,"cell-free assay, competition with immobilised ligand",1 µM,100
